Screens deposited in PubChem by several laboratories.
Myeloid diff 2: induction of myeloid progenitor differentiation, primary screen, cell-based, flow cytometry, MLPCN library | 1% of 360,000 active | ER-HoxA9 myeloid progenitors, lysozyme-GFP differentiation | calls only at 10 µM | AID 624256, 2012;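 active means normalized GFP-positive differentiation at or above the plate's own cutoff, the solvent-only control mean plus 3 SD; inconclusive means no clear call, values can overlap the other calls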;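 further: cells exposed to compound for four days before flow analysis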
Platelet DG rel: inhibitors of platelet dense granule secretion, primary screen, cell-based, MLPCN, human platelets. human platelet-rich plasma, SFLLRN dense granule ATP release, luminescence. inhibition, %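 (compounds screened at 7.5 µM in platelet-rich plasma)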. 0.22% of 300,000 active. AID 1663, 2009;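 active means mean replicate score, as percent of positive control, at or above 50; inconclusive means mean below 50 but at least one replicate at or above 50; inactive means mean and every replicate below 50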
VLA-4 inh: inhibition in human VLA-4 binding assay, primary screen, VLA-4 allosteric modulator project, MLPCN library, flow cytometry, VLA-4 expressing cells | inhibition, % (about 7 µM as worked out from the volumes in the protocol) | AID 2557, 2010 | ligand binding flow cytometry | 0.2% of 330,000 active; in the data active means inhibition above about 50%
Target sequence (P13612 whole entry, looked up): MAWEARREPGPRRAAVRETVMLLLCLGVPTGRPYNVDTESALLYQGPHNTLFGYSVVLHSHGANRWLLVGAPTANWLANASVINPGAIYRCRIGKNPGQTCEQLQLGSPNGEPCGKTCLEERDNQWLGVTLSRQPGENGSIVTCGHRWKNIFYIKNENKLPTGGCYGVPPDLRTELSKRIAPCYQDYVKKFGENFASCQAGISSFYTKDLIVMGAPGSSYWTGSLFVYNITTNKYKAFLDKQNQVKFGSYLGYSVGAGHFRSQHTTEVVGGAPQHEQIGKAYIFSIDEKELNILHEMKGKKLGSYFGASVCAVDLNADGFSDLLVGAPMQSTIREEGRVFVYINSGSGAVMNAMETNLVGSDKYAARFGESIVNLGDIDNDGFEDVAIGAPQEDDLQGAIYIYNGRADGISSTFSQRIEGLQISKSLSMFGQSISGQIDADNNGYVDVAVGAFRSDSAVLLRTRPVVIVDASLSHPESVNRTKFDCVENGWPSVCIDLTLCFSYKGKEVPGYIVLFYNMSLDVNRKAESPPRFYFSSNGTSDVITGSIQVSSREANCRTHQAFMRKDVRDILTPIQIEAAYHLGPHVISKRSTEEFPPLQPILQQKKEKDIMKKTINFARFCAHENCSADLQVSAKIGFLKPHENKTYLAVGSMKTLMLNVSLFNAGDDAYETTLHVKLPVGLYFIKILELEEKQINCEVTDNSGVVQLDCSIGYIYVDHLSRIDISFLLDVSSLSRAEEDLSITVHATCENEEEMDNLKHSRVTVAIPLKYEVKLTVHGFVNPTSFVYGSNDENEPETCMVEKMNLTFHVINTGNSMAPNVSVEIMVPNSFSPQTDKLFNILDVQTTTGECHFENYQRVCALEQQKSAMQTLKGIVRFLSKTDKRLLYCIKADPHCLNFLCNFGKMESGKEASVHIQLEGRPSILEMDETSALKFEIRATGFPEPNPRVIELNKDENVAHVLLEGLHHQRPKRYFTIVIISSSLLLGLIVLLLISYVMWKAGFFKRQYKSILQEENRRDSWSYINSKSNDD
SENP1 inh: human SENP1 catalytic domain inhibitors, primary screen, biochemical, FRET, uHTS; recombinant SENP1 catalytic domain, CyPet-SUMO1-YPet FRET cleavage; inhibition, % at 10 µM; AID 624204, 2012; 0.21% of 360,000 active;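 active means inhibition at least 30% at 10 µM, raw YFP signal under a set limit, fluorescence ratio 0.5 to 1.5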;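 further: 0% = enzyme with DMSO and 100% = no enzyme wells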
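Material – human SENP1 catalytic domain · Input – SENP1 enzyme, 20 pM final · Compound dosing – single concentration of 10 µM compound, 0.5% DMSO final · Timing – enzyme reaction for 50 min at room temperature, dark · Measured by – FRET fluorescence in CFP and YFP emission channels · Control set – no-enzyme wells low, DMSO-plus-enzyme wells high control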
Myeloid diff CP1: inducers of myeloid progenitor differentiation, confirmation, cell-based, GFP/Mac1 flow cytometry, cherry pick 01 | shares compounds with Myeloid diff 2 | ER-HoxA9 myeloid progenitors, GFP/Mac1 double-positive flow | calls only | 2% of 2,300 active | AID 651706, 2012;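 active means share of green or green-and-red cells above 9 and 9% in run 1 or 4 and 3% in run 2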
GFP autofluor: flagged as fluorescent in myeloid differentiation counter-screen; shares compounds with Myeloid diff 2; ER-HoxA9 myeloid progenitors, no estrogen, GFP autofluorescence flow cytometry; vehicle wells 0%, positive control 100%; fluorescence response, % (test concentration not listed); 7.4% of 2,300 active; AID 651707;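 active means over 5% cells positive for green fluorescent reporter, or over 2% positive for both it and APC stain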;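 further: range taken on the double positive population between DMSO and positive control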
* marks the source's active call; other numbers are inactive results; i = inactive; ? = inconclusive; . = not tested or not shown; + = active, no number. This is a sample that favours compounds with a hit; in the whole collection about 1.5% have one here.

SMILES | Myeloid diff 2 | Platelet DG rel | VLA-4 inh | SENP1 inh | Myeloid diff CP1 | GFP autofluor
CNC(=O)NC(=O)C(c1ccccc1)N(C)CC1COc2ccccc2O1 (stereo not given) | i | 2.8 | 4.5 | -2.8 | . | .
Cc1ccc(S(=O)(=O)N(CC(=O)N(C)C)c2cccc([N+](=O)[O-])c2)cc1 | + | 1.3 | 41.1 | 1.8 | i | 0.0
O=[N+]([O-])c1ccc(/C=C/c2nc3ccc([N+](=O)[O-])cc3[nH]2)cc1 | + | 3.6 | 23.6 | 5.4 | i | 0.0
CC(CNC(=O)CCCn1c(=O)c2cccn2c2cccnc21)c1ccccc1 (stereo not given) | i | . | . | -1.0 | . | .
Cc1cccc(NC(=O)c2ccccc2SCc2ccc(F)cc2)n1 | + | . | 19.8 | -0.3 | i | 0.3
CC1=NN(c2ccccc2)C(=O)/C1=C\C=C1\N(C)c2ccccc2C1(C)C | i | -3.3 | 0.2 | 26.7 | . | .
CC(=O)Nc1cncc(-c2ccccc2N(C)C)n1 | i | . | . | 2.5 | . | .
Cc1ccc(OCC(=O)Nc2ccc3c(c2)C(=O)NC3=O)cc1 | i | 3.4 | -11.1 | 1.2 | . | .
CCOc1ccc(N(CC(=O)Nc2ccc(C)cc2)S(=O)(=O)c2c(C)noc2C)cc1 | + | -8.6 | 35.7 | -1.6 | i | 0.9
CCN1C(=O)[C@H]2[C@H]3CN=C(SCC4CC4)N3[C@@](Cc3ccccc3)(C(=O)OC)[C@H]2C1=O | i | . | . | 3.7 | i | 0.4
COCCNC(=O)/C(C#N)=C/c1ccc(O)c([N+](=O)[O-])c1 | i | 26.8 | -4.1 | -1.1 | . | .
Cc1cccnc1NC(=S)NC(=O)c1oc2ccccc2c1C | i | -1.7 | 6.4 | 2.7 | . | .
CCCN(C(=O)C1=COCCO1)c1c(N)n(Cc2ccccc2)c(=O)[nH]c1=O | i | -3.5 | 0.3 | -0.5 | . | .
O=C1CCC(C(=O)NCc2ccccc2)N1 (stereo not given) | i | 0.6 | -9.3 | 0.1 | . | .
C[C@H](CO)N1C[C@H](C)[C@@H](CN(C)C(=O)Nc2ccc(C(F)(F)F)cc2)Oc2ccc(NS(=O)(=O)c3ccc(F)cc3)cc2C1=O | i | . | -6.5 | 0.6 | . | .
CC(C)(C)C(=O)N1CCN(c2nc3ccccc3o2)CC1 | i | -1.3 | 1.7 | 0.0 | . | .
O=S(=O)(c1ccc(N2CCOCC2)nc1)N(Cc1ccccn1)Cc1ccccn1 | i | 12.3 | 7.7 | 4.8 | . | .
Cc1cc(NC(=O)COC(=O)CNC(=O)c2cccs2)c([N+](=O)[O-])cc1C | i | 0.8 | 22.5 | 2.2 | . | .
Cc1cc(N(CC(=O)NC(C)C)S(C)(=O)=O)ccc1Br | i | 2.7 | -3.5 | -0.1 | . | .
O=C(NNc1c(Cl)cncc1Cl)c1sccc1Cl | i | 9.7 | 6.7 | 1.5 | . | .
O=C(NCCO)c1cccc(S(=O)(=O)N2CCCCC2)c1 | i | -6.5 | 7.4 | 3.5 | i | 0.3
Cc1cc(NN)nc(NS(=O)(=O)c2ccccc2Cl)n1 | i | 21.2 | -10.6 | 1.4 | . | .
CCn1cc(C(=O)N[C@@H](CCSC)C(=O)NCCOC)c(=O)c2cc3c(cc21)OCO3 | i | 4.6 | 8.5 | -2.2 | . | .
CCCCNC(=O)c1onc(CSc2ccc(F)cc2)c1C(=O)O | + | 9.3 | -7.3 | 2.5 | i | 0.7
COc1ccc(NC(=O)COC(=O)c2ccc([N+](=O)[O-])o2)cc1Cl | i | 2.1 | -6.4 | 2.3 | . | .
N#CCCN(Cc1cccs1)C(=O)Nc1ccccc1 | i | 18.6 | -14.2 | 0.6 | . | .
O=C(CC[C@H]1O[C@@H](n2cnc3c(NC(=O)c4ccccc4)ncnc32)[C@H](O)[C@@H]1O)N[C@@H](CO)Cc1c[nH]c2ccccc12 | i | . | . | 0.4 | . | .
CCOC(=O)N1CCC(N2C(=O)c3ccc(C(=O)Nc4ccc(OC)cc4)cc3C2=O)CC1 | i | -9.5 | -5.9 | 0.4 | . | .
Cc1nc(N)c(C#N)c(-c2cccnc2)c1C | + | -6.0 | 5.6 | 2.6 | i | 0.3
COc1ccc(NC(=O)CN(C)C(=O)CCNC(=O)c2ccccc2OC)cc1 | i | -39.1 | -12.2 | 0.3 | . | .
